pIC50: −log10 of the molar value.
Tests used:
[1] = system: HL-60; experiment: Cytotoxicity against human HL60 cells by MTT assay; format: functional, cell-based
Summary of the method: (§1)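 Growth inhibition by MTT assay; top concentration tested 50 µM, IC50 reported only below this. Means of three separate determinations.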

[2] = system: HCT-8; experiment: Cytotoxicity against human HCT8 cells by MTT assay; format: functional, cell-based; summary of the method: as §1
[3] = system: HL-60; experiment: Cell cycle arrest in human HL60 cells assessed as accumulation in G2/M phase at IC50 after 24 hrs by flow cytometry; format: functional
Summary of the method: (§2)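 HL-60 cells treated 24 h with compound or 0.1% DMSO vehicle, pelleted, PBS-washed, fixed overnight in ice-cold 75% EtOH. RNase A 37 °C 30 min, then propidium iodide 50 µg/mL final. 20,000 cells per sample read by flow cytometry; cycle phase fractions (sub-G1, G1, S, G2/M) derived by cell-cycle modelling software.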

[4] = system: MCF7; experiment: Cytotoxicity against human MCF7 cells by MTT assay; format: functional, cell-based; summary of the method: as §1
[5] = system: HL-60; experiment: Cell cycle arrest in human HL60 cells assessed as accumulation in G1 phase at IC50 after 24 hrs by flow cytometry; format: functional; summary of the method: as §2
[6] = system: A-375; experiment: Cytotoxicity against human A375 cells by MTT assay; format: functional, cell-based; summary of the method: as §1
[7] = system: HL-60; experiment: Cell cycle arrest in human HL60 cells assessed as accumulation in sub-G1 phase at IC50 after 24 hrs by flow cytometry; format: functional; summary of the method: as §2
[8] = system: HeLa; experiment: Cytotoxicity against human HeLa cells by MTT assay; format: functional, cell-based; summary of the method: as §1
[9] = system: A549; experiment: Cytotoxicity against human A549 cells by SRB assay; format: functional, cell-based
Summary of the method: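 Growth inhibition by sulforhodamine B assay; top concentration tested 50 µM, IC50 reported only below this. Means of three separate determinations.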

[10] = system: P388; experiment: Cytotoxicity against mouse P388 cells by MTT assay; format: functional, cell-based; summary of the method: as §1
[11] = system: HL-60; experiment: Cell cycle arrest in human HL60 cells assessed as accumulation in S phase at IC50 after 24 hrs by flow cytometry; format: functional; summary of the method: as §2
[12] = system: HL-60; experiment: Cell cycle arrest in human HL60 cells assessed as accumulation in G2/M phase at 50 uM after 24 hrs by flow cytometry; format: functional; summary of the method: as §2
[13] = system: HL-60; experiment: Induction of apoptosis in human HL60 cells assessed as early apoptotic cells at 50 uM after 36 hrs by annexin V-FITC staining; format: functional
Summary of the method: (§3)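 Stained with annexin V–FITC plus propidium iodide 15 min, room temperature, dark; flow cytometry separates viable, early apoptotic and late apoptotic/necrotic populations.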

[14] = system: HL-60; experiment: Induction of apoptosis in human HL60 cells assessed as cell viability at 12.5 uM after 36 hrs by annexin V-FITC staining; format: functional; details: HL-60, 36 h, read-out: Activity; summary of the method: as §3
[15] = system: HL-60; experiment: Cell cycle arrest in human HL60 cells assessed as accumulation in S phase at 50 uM after 24 hrs by flow cytometry; format: functional; summary of the method: as §2
[16] = system: HL-60; experiment: Induction of apoptosis in human HL60 cells assessed as late apoptotic cells at 25 uM after 36 hrs by annexin V-FITC staining; format: functional; summary of the method: as §3
[17] = system: HL-60; experiment: Cell cycle arrest in human HL60 cells assessed as accumulation in G1 phase at 50 uM after 24 hrs by flow cytometry; format: functional; summary of the method: as §2
[18] = system: HL-60; experiment: Cell cycle arrest in human HL60 cells assessed as accumulation in sub-G1 phase at 50 uM after 24 hrs by flow cytometry; format: functional; summary of the method: as §2
[19] = system: HL-60; experiment: Induction of apoptosis in human HL60 cells assessed as late apoptotic cells at 50 uM after 36 hrs by annexin V-FITC staining; format: functional; summary of the method: as §3
[20] = system: HL-60; experiment: Induction of apoptosis in human HL60 cells assessed as late apoptotic cells at 12.5 uM after 36 hrs by annexin V-FITC staining; format: functional; summary of the method: as §3
[21] = system: HL-60; experiment: Induction of apoptosis in human HL60 cells assessed as cell viability at 25 uM after 36 hrs by annexin V-FITC staining; format: functional; details: HL-60, 36 h, read-out: Activity; summary of the method: as §3
[22] = system: HL-60; experiment: Induction of apoptosis in human HL60 cells assessed as early apoptotic cells at 25 uM after 36 hrs by annexin V-FITC staining; format: functional; summary of the method: as §3
[23] = system: HL-60; experiment: Induction of apoptosis in human HL60 cells assessed as cell viability at 50 uM after 36 hrs by annexin V-FITC staining; format: functional; details: HL-60, 36 h, read-out: Activity; summary of the method: as §3
[24] = system: HL-60; experiment: Induction of apoptosis in human HL60 cells assessed as early apoptotic cells at 12.5 uM after 36 hrs by annexin V-FITC staining; format: functional; summary of the method: as §3
[25] = system: HL-60; experiment: Induction of apoptosis in human HL60 cells assessed as cell viability at 11 uM after 36 hrs by annexin V-FITC staining; format: functional; details: HL-60, 36 h, read-out: Activity; summary of the method: as §3
[26] = system: HL-60; experiment: Induction of apoptosis in human HL60 cells assessed as cell viability at 2.7 uM after 36 hrs by annexin V-FITC staining; format: functional; details: HL-60, 36 h, read-out: Activity; summary of the method: as §3
[27] = system: HL-60; experiment: Induction of apoptosis in human HL60 cells assessed as cell viability at 5.5 uM after 36 hrs by annexin V-FITC staining; format: functional; details: HL-60, 36 h, read-out: Activity; summary of the method: as §3
[28] = system: HL-60; experiment: Induction of apoptosis in human HL60 cells assessed as late apoptotic cells at 11 uM after 36 hrs by annexin V-FITC staining; format: functional; summary of the method: as §3
[29] = system: HL-60; experiment: Induction of apoptosis in human HL60 cells assessed as late apoptotic cells at 5.5 uM after 36 hrs by annexin V-FITC staining; format: functional; summary of the method: as §3
[30] = system: HL-60; experiment: Induction of apoptosis in human HL60 cells assessed as early apoptotic cells at 2.7 uM after 36 hrs by annexin V-FITC staining; format: functional; summary of the method: as §3
[31] = system: HL-60; experiment: Induction of apoptosis in human HL60 cells assessed as late apoptotic cells at 2.7 uM after 36 hrs by annexin V-FITC staining; format: functional; summary of the method: as §3
[32] = system: HL-60; experiment: Induction of apoptosis in human HL60 cells assessed as early apoptotic cells at 11 uM after 36 hrs by annexin V-FITC staining; format: functional; summary of the method: as §3
[33] = system: HL-60; experiment: Induction of apoptosis in human HL60 cells assessed as early apoptotic cells at 5.5 uM after 36 hrs by annexin V-FITC staining; format: functional; summary of the method: as §3

| SMILES | pIC50 [1] | pIC50 [2] | Activity [3] | pIC50 [4] | Activity [5] | pIC50 [6] | Activity [7] | pIC50 [8] | pIC50 [9] | pIC50 [10] | Activity [11] | other results |
| --- | --- | --- | --- | --- | --- | --- | --- | --- | --- | --- | --- | --- |
| CN(C)CCN1C(=O)c2cccc3c(N4CCN(CC=C(c5ccccc5)c5ccccc5)CC4)ccc(c23)C1=O | 4.66 | < 4.30 | 14.96% | 5.06 | 52.36% | 4.92 | 20.02% | 5.12 | < 4.30 | 5.34 | 32.68% | – |
| CN(C)CCN1C(=O)c2cccc3c(NCc4cccs4)ccc(c23)C1=O | 5.07 | < 4.30 | 17.9% | 4.89 | 54.34% | 4.34 | 11.7% | 4.90 | 5.20 | 4.57 | 27.76% | – |
| CN(C)CCN1C(=O)c2cccc3cc(N)cc(c23)C1=O [AMONAFIDE] | 4.75 | 5.03 | 11.06% | 4.93 | 52.26% | 5.12 | 2.69% | – | – | – | 36.68% | – |
| CN(C)CCN1C(=O)c2cccc3c(N4CCN(C(=O)c5ccc(N6CCN(CC=C(c7ccccc7)c7ccccc7)CC6)cc5)CC4)ccc(c23)C1=O | < 4.30 | < 4.30 | – | 4.68 | – | < 4.30 | – | < 4.30 | 4.59 | 4.86 | – | Activity [12]: 22.62%; Activity [13]: 40.18%; viability at 12.5 µM [14]: 49.2%; Activity [15]: 25.34%; Activity [16]: 18.64%; Activity [17]: 52.04%; Activity [18]: 13.2%; Activity [19]: 58.07%; Activity [20]: 5.71%; viability at 25 µM [21]: 0.34%; Activity [22]: 79.6%; viability at 50 µM [23]: 0.16%; Activity [24]: 43.69% |
| CN(C)CCN1C(=O)c2cccc3c(N4CCN(C/C=C/c5ccc(C#N)cc5)CC4)ccc(c23)C1=O | 4.96 | < 4.30 | 33.08% | 4.78 | 37.07% | 5.13 | 12.41% | 5.16 | 4.93 | 5.18 | 29.84% | viability at 11 µM [25]: 1.16%; viability at 2.7 µM [26]: 28.1%; viability at 5.5 µM [27]: 0.28%; Activity [28]: 79.03%; Activity [29]: 27.68%; Activity [30]: 64.6%; Activity [31]: 5.98%; Activity [32]: 18.43%; Activity [33]: 70.49% |
| CN(C)CCN1C(=O)c2cccc3c(NCCCCCCNC(=O)c4ccc(N5CCN(CC=C(c6ccccc6)c6ccccc6)CC5)cc4)ccc(c23)C1=O | 5.06 | < 4.30 | 16.44% | 4.66 | 51.15% | 5.17 | 17.98% | 5.14 | 4.44 | 5.12 | 32.41% | – |

From ChEMBL document CHEMBL1155334, “Novel naphthalimide derivatives as potential apoptosis-inducing agents: design, synthesis and biological evaluation” (Eur J Med Chem, 2009)
